According to publication PMC11005929 (Diabetes, Metabolic Syndrome and Obesity, 2024):

How the values were obtained:
[1] = test system: db/db mice; assay: Glucose-lowering effect of repeated administration in db/db mice; type: in vivo, mouse
[2] = test system: DIO mice; assay: Repeated administration in diet-induced obesity; type: in vivo, mouse; settings: s.c. once daily (DR10627 3, 10, 30 nmol/kg; liraglutide 80 nmol/kg)
Procedure, shortened: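 Male C57BL/6 mice, 7 weeks old, kept 11 weeks on a 60% kcal fat diet; those at 42.2–48.7 g were randomised (n=10/group). Standard-diet mice served as normal controls. Dosed s.c. once daily at 5 mL/kg for 57 days. Body weight and food intake were recorded after dosing, and weight change and cumulative intake were calculated. Mean ± SD.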

[3] = test system: non-diabetic participants; settings: 2-year treatment, SCALE trials; cited from earlier work
[4] = Phase 3 trial; cited from earlier work

| Compound | blood glucose level before administration on D28 ([1]; 50 nmol/kg s.c. once daily, n=10, mean ± SD, vehicle 33.6 ± 6.4) | blood glucose levels after treatment on D1 ([1]; first s.c. dose (DR10627 2, 6, 18 nmol/kg; liraglutide 50 nmol/kg)) | body weight from D5 to D57 compared to the vehicle [2] | weight loss [3] | rate of antitaspoglutide antibodies detection [4] |
| --- | --- | --- | --- | --- | --- |
| CCCCCCCCCCCCCCCC(=O)N[C@@H](CCC(=O)NCCCC[C@H](NC(=O)[C@H](C)NC(=O)[C@H](C)NC(=O)[C@H](CCC(N)=O)NC(=O)CNC(=O)[C@H](CCC(=O)O)NC(=O)[C@H](CC(C)C)NC(=O)[C@H](Cc1ccc(O)cc1)NC(=O)[C@H](CO)NC(=O)[C@H](CO)NC(=O)[C@@H](NC(=O)[C@H](CC(=O)O)NC(=O)[C@H](CO)NC(=O)[C@@H](NC(=O)[C@H](Cc1ccccc1)NC(=O)[C@@H](NC(=O)CNC(=O)[C@H](CCC(=O)O)NC(=O)[C@H](C)NC(=O)[C@@H](N)Cc1c[nH]cn1)[C@@H](C)O)[C@@H](C)O)C(C)C)C(=O)N[C@@H](CCC(=O)O)C(=O)N[C@@H](Cc1ccccc1)C(=O)N[C@H](C(=O)N[C@@H](C)C(=O)N[C@@H](Cc1c[nH]c2ccccc12)C(=O)N[C@@H](CC(C)C)C(=O)N[C@H](C(=O)N[C@@H](CCCNC(=N)N)C(=O)NCC(=O)N[C@@H](CCCNC(=N)N)C(=O)NCC(=O)O)C(C)C)[C@@H](C)CC)C(=O)O [liraglutide] | 27.0 ± 3.9 mM | decreased significantly | significantly reduced | 5–10% |  |
| taspoglutide |  |  |  |  | 49% |
